KCNQ1 act: human KCNQ1 channel potentiation or activation; CHO-K1 KCNQ1, thallium flux FluxOR fluorescence; active compounds read high; B-score at 10 µM; 310,000 compounds, 0.35% hits;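 active = fluorescence ratio B-score, a plate-corrected score, at least three library SD, with initial intensity B-score within 5 SD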
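Medium – assay buffer, equal DMSO in all wells · Material – CHO-K1 cell line with stable KCNQ1 potassium channel expression · Signal – kinetic FluxOR thallium fluorescence, 10-s 1-Hz baseline, 110-s post-stimulus read · Compound – single concentration per compound, DMSO matched to controls · Schedule – 37 °C overnight plating, 90-min dark dye load, 20-min compound pretreatment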
hERG protect: compounds protecting human hERG from proarrhythmic drug block | Q12809 | 310,000 compounds, 0.51% hits | CHO-hERG, FluxOR thallium flux, dofetilide IC70 present | activation (rescue from dofetilide block), less the hit threshold, % at 10 µM | AID 1511;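 active = activation above the mean of controls blocked by dofetilide plus 5 SD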;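 note: thallium influx through hERG after potassium depolarization seen as dye fluorescence rise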
Kir21 block: blocks the mouse Kir2.1 inward-rectifier potassium channel; P35561; HEK293-Kir2.1, FluxOR thallium flux fluorescence; active compounds read low; B-score at 10 µM; 310,000 compounds, 0.85% hits;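 active = fluorescence ratio B-score at or below minus 3 SD of library scores, with starting-brightness B-score within 2 SD, cut at about -4.2 in these data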;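 note: channel flux triggered by added potassium and thallium sulfate stimulus; B-score of peak minus minimum fluorescence over baseline after thallium stimulus; more negative B-score means stronger Kir2.1 block with less thallium influx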
KCNK9 block: blocks the human KCNK9 two-pore domain potassium channel; HEK293 KCNK9, FluxOR thallium flux fluorescence; active compounds read low; B-score at 10 µM; 310,000 compounds, 1.2% hits;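 active = ratio B-score over 3 SD below the library mean, with starting fluorescence within 5 SD of its mean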;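 note: negative B-score means less thallium flux so channel inhibition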
KCNQ1 inh: blocks the human KCNQ1 potassium channel. B-score at 10 µM. CHO-K1 KCNQ1, FluxOR thallium flux fluorescence; active compounds read high. 310,000 compounds, 1.3% hits. AID 2642;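 active = compounds whose thallium flux B-score, printed positive for inhibition, exceeds three library SD while starting fluorescence stays within three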;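 note: channel opened by potassium depolarization with thallium stimulus after 20 min compound exposure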
KCNK3 inh: human KCNK3 channel inhibition, primary screen. B-score at 10 µM. 340,000 compounds, 0.84% hits. CHO-KCNK3 thallium flux, FluxOR fluorescence; active compounds read low. AID 602410. O14649;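 active = B-score under library mean minus 4 SD, starting fluorescence ratio at most library mean plus 5 SD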;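 note: more negative B-score means stronger inhibition of thallium flux through KCNK3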
KCNQ1 block val: confirmation of human KCNQ1 potassium channel inhibitors; shares compounds with KCNQ1 inh; KCNQ1 cell line, FluxOR thallium flux fluorescence; inhibition, % at 10 µM; 1,600 compounds, 93% hits; AID 588353;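 active = primary screen active, with duplicate mean exceeding buffer control mean plus 3 SD of buffer wells, cut at about 28% in these data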;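 note: 0% = buffer control ratio and 100% = XE991 inhibitor control ratio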
CHO KCNQ1 ctr: activity in parental CHO cells lacking KCNQ1; shares compounds with KCNQ1 inh; parental CHO-K1, FluxOR thallium flux fluorescence ratio; active compounds read low; zero means no signal rise above baseline; fluorescence ratio (Tl flux) at 10 µM; 1,600 compounds, 21% hits; AID 588366;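 active = mean of duplicate thallium-flux fluorescence ratios in parental host cells more than 5 SD below the buffer control mean, cut at about 0.38 in these data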;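 note: ratio is peak minus minimum fluorescence divided by baseline fluorescence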
KCNQ1 APC inh: blocks human KCNQ1 current in automated patch clamp | calls only at 10 µM | shares compounds with KCNQ1 inh | KCNQ1-CHO cells | 490 compounds, 20% hits;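 active = KCNQ1 current drop exceeding 3 SD of negative control wells, seen in both duplicate runs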;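 note: steady state current during a 2 s step from -80 to +40 mV; negative values mean current inhibition and positive values mean potentiation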
KCNQ2 spec: KCNQ1 inhibitor that also blocks rat KCNQ2 channel | shares compounds with KCNQ1 inh | KCNQ2 cells, FluxOR thallium flux fluorescence | inhibition, % at 10 µM | 1,600 compounds, 71% hits;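 active = mean percent inhibition of the KCNQ2 thallium signal more than 5 SD above the buffer-only control wells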;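 note: KCNQ2 expressed in CHO cells; 0% = buffer control wells and 100% = XE-991 inhibitor control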
Target sequence (O88943 whole entry, looked up): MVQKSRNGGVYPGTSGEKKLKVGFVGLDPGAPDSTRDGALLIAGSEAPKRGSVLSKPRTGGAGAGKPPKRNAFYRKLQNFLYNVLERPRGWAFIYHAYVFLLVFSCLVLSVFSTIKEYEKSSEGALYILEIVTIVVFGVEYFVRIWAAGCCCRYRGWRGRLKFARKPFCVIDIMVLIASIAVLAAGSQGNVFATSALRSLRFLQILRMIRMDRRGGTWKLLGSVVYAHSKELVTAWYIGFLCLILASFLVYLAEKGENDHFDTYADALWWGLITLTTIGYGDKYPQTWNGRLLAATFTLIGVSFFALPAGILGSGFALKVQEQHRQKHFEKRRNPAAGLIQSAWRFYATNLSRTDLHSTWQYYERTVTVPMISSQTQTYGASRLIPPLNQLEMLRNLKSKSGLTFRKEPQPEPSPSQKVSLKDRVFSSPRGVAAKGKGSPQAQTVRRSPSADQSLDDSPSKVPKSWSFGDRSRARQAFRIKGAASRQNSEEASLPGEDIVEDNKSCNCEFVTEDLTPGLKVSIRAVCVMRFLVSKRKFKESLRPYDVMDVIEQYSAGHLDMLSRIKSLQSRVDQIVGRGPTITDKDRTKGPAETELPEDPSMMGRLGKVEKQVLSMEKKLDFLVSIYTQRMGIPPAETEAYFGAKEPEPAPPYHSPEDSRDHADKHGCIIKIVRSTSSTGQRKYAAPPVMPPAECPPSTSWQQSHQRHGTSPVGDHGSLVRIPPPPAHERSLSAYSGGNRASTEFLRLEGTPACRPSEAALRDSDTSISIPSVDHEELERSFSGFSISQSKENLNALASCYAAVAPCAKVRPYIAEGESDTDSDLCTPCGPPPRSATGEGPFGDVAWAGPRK
KCNQ1-KCNE1 inh: human KCNQ1/KCNE1 inhibition in KCNQ1 specificity screen; shares compounds with KCNQ1 inh; KCNQ1/KCNE1 cells, FluxOR thallium flux fluorescence; inhibition, % at 10 µM; 1,600 compounds, 77% hits;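 active = mean percent inhibition of duplicate wells above the buffer-only control mean plus 3 SD of those controls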;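 note: 0% = buffer only wells and 100% = XE-991 inhibitor control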
The depositor's hits bear a star; i = inactive; · = no result given; + = active, no number. This is a sample that favours compounds with a hit; in the whole collection about 3.8% have one here.

SMILES	KCNQ1 act	hERG protect	Kir21 block	KCNK9 block	KCNQ1 inh	KCNK3 inh	KCNQ1 block val	CHO KCNQ1 ctr	KCNQ2 spec	KCNQ1-KCNE1 inh	others
c1ccc2c(c1)OCCOCCOCCOCCOCCOc1ccccc1OCCOCCOCCO2	i	-23	-7.7	i	8*	i	80*	0.5	64%*	60%*
COc1ccc(-c2nc(NC(=O)c3cc(C(C)(C)C)nn3C)sc2C)cc1	i	-13	1.1	i	16*	i	128*	0.41	89%*	126%*	KCNQ1 APC inh=i
O=S(=O)(NCCNc1ncc(C(F)(F)F)cc1Cl)C(F)(F)F	i	-14	-0.02	i	6*	i	40*	0.47	i	i
Cn1c2ccccc2c2cc(/C=C(\NC(=O)c3ccccc3)C(=O)O)ccc21	i	-4	2	i	i	i	·	·	·	·
Cc1cc(Cl)c(OCCCNCc2ccccc2)c(Br)c1	i	-23	-11	i	6*	i	37*	0.57	73%*	i
O=C(Nc1ccccc1)OCC(CN1CCCCC1)OC(=O)Nc1ccccc1 (stereo not drawn)	·	·	·	·	·	i	·	·	·	·
CCOC(=O)c1c(-c2ccccc2)oc2ccc(OCC)cc12	i	-5	0.49	i	6*	i	70*	0.46	96%*	62%*
O=C(COc1ccc(Nc2ccccc2)cc1)Nc1ccncc1	i	-21	-1.3	i	8*	i	94*	0.54	i	i
O=C(CCc1c[nH]c2ccccc12)NCC(=O)Nc1ccc(F)c(F)c1F	i	-14	-0.17	i	i	i	·	·	·	·
Cc1ccc(C(=O)N2CCC(C(=O)c3ccc(F)cc3)CC2)cc1	·	·	·	·	·	i	·	·	·	·
COc1ccc(-c2csc(NC(=O)C3CCN(c4ncnc5sc(C)c(C)c45)CC3)n2)cc1OC	i	-16	0.4	i	9*	i	122*	0.41	83%*	103%*	KCNQ1 APC inh=i
c1ccc(CCNCCOc2ccccc2)cc1	i	-8	-1.1	i	i	i	·	·	·	·
c1ccc(CCNc2ccnc3cc4ccccc4cc23)cc1	i	-39	-7.2*	-7.3*	10*	i	130*	0.38*	81%*	118%*
CCN(CC(=O)NC(C)(C)C)C(=O)CN1c2cccc3cccc(c23)S1(=O)=O	i	-2	0	i	i	i	·	·	·	·
Cc1ccc(-c2nc(CS(=O)(=O)CC(=O)NC3CCCCCC3)c(C)o2)cc1	i	-8	-1.3	i	i	i	·	·	·	·
COc1ccc(CCNc2ncnc3sc(C)cc23)cc1OC	i	-19	-6.2*	i	11*	i	133*	0.44	80%*	82%*	KCNQ1 APC inh=i
CCOC(=O)C1=C(C)OC(N)=C(C#N)C1c1ccccc1 (stereo not drawn)	i	-18	-1.3	i	i	i	·	·	·	·
CS(=O)(=O)Nc1ccc(C(=O)Nc2ccc3ccccc3c2)cc1	i	-7	0	i	i	i	·	·	·	·
Nc1ccc(-c2c3ccc(=O)cc-3oc3cc(O)ccc23)cc1C(=O)O	i	-52	-17	i	24*	i	+	0.0075*	i	i
O=C(Nc1ccc(Cl)cn1)C1CCCN(c2ncnc3c2nc2n3CCCCC2)C1 (stereo not drawn)	i	-15	0.2	i	i	i	·	·	·	·
Cc1ccc(OCC(O)Cn2c(=N)n(Cc3ccccc3)c3ccccc32)cc1 (stereo not drawn)	i	-28	-6*	i	8*	i	78*	0.41	93%*	36%*
CCOC(=O)c1c(-c2ccc(C)o2)csc1N	i	-9	-0.53	i	i	i	·	·	·	·
Clc1ccc2[nH]c3c(NCC4CCCO4)ncnc3c2c1 (stereo not drawn)	i	-29	1	i	8*	·	106*	0.49	90%*	i	KCNQ1 APC inh=+
COC(=O)[C@@]1(C)[C@H]2C(=O)N(C)C(=O)[C@H]2[C@H]2CN=C(SCc3ccc(Cl)cc3)N21	·	·	·	·	·	i	·	·	·	·
COc1cccc(C(=O)Nc2ccc3nc(N4CCOCC4)cc(C)c3c2)c1	i	-16	-0.69	i	7*	i	+	0.46	i	i	KCNQ1 APC inh=i
SMILES	KCNQ1 act	hERG protect	Kir21 block	KCNK9 block	KCNQ1 inh	KCNK3 inh	KCNQ1 block val	CHO KCNQ1 ctr	KCNQ2 spec	KCNQ1-KCNE1 inh	others
CCc1ccc(N2CC(C(=O)OCC(=O)Nc3ccc(C(C)=O)cc3)CC2=O)cc1 (stereo not drawn)	·	·	·	·	·	i	·	·	·	·
Cc1ccc(Nc2nnc(SCC(=O)Nc3cccnc3Cl)s2)cc1C	i	-4	-0.93	i	i	i	·	·	·	·
O=C(CSc1ccc(Cl)cc1)NC1CCCc2ccccc21 (stereo not drawn)	i	-5	0.57	i	i	i	·	·	·	·
Cc1ccc(Cn2c(=N)n(CC(O)COc3ccccc3)c3ccccc32)cc1 (stereo not drawn)	i	-24	-8.5*	-7.6*	6*	i	130*	0.48	68%*	i	KCNQ1 APC inh=i
CCOC(=O)N1CCN(Cc2nc(C3CC3)no2)CC1	i	-8	1.7	i	i	i	·	·	·	·
Cc1cc([N+](=O)[O-])nn1Cc1ccc(C(=O)N/N=C/c2ccc(N(C)C)cc2)cc1	i	-7	-1	i	i	i	·	·	·	·
O=C(c1cccc(S(=O)(=O)Nc2ccc(F)cc2)c1)N1CCC1	·	·	·	·	·	i	·	·	·	·
CCCc1cc(=O)[nH]c(SCC(=O)N2CCc3ccccc3C2)n1	·	·	·	·	·	i	·	·	·	·
Cc1cc(N2CCC(C)CC2)nc(NCc2ccccc2)n1	i	-24	-13*	i	7*	i	46*	0.49	i	i
